In ChEMBL document CHEMBL2177018, “Identification, synthesis, and biological evaluation of metabolites of the experimental cancer treatment drugs indotecan (LMP400) and indimitecan (LMP776) and investigation of isomerically hydroxylated indenoisoquinoline analogues as topoisomerase I poisons” (J Med Chem, 2012) one finds Drug metabolism, GI50 and inhibition data, which are given here for 14 molecules.

Structures are written as SMILES. Active and inactive are the calls of the source. The rule behind the calls is not given here.

Data set [1] relates to Liver microsomes. As to the kind of experiment: Drug metabolism in human liver microsomes assessed as formation of 6-(3-(1H-Imidazol-1-yl)propyl)-8,9-dihydroxy-2,3-dimethoxy-5H-indeno[1,2-c]isoquinoline-5,11(6H)-dione at 10 uM after 60 mins in presence of NADPH. The class given is ADME, Microsome. The method, boiled down: (§1)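 Substrate at 10 μM with pooled human liver microsomes (15 donors, mixed gender; 1 mg/mL protein) in 50 mM phosphate, pH 7.4, 37 °C. After 5 min preincubation, 1 mM NADPH started a 60 min reaction. Stopped on ice with acidified acetonitrile; supernatant dried, redissolved, LC-MS and LC-MS/MS. Controls lacked microsomes or NADPH.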

Data set [2] deals with Liver microsomes. As to the kind of experiment: Drug metabolism in human liver microsomes assessed as formation of 5,6-Dihydro-3-hydroxy-6-3-(1H-imidazol-1-yl)propyl)-2-methoxy- 8,9-methylenedioxy-5,11-dioxo-11H-indeno[1,2-c]- isoquinoline at 10 uM after 60 mins in presence of NADPH. The class given is ADME, Microsome. The procedure, abridged:
as §1
(In general: Liver microsomes are a subcellular fraction often used to study metabolism.)

The test system of data set [3] is HOP-62. The data set is described as follows: Antiproliferative activity against human HOP62 cells. The class given is functional. The method, boiled down:
(§2)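 NCI-60 human tumour cell line panel. Initial one-dose pre-screen at 10−5 molar, then five concentrations from 10−8 to 10−4 molar. GI50 taken as the concentration giving 50% growth inhibition.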

Data set [4] relates to MCF7. The data set is described as follows: Antiproliferative activity against human MCF7 cells. Format: functional. The method, boiled down:
as §2

Data set [5] addresses T1, DNA topoisomerase 1 (Homo sapiens) (UniProt P11387).
T1 sequence (whole entry): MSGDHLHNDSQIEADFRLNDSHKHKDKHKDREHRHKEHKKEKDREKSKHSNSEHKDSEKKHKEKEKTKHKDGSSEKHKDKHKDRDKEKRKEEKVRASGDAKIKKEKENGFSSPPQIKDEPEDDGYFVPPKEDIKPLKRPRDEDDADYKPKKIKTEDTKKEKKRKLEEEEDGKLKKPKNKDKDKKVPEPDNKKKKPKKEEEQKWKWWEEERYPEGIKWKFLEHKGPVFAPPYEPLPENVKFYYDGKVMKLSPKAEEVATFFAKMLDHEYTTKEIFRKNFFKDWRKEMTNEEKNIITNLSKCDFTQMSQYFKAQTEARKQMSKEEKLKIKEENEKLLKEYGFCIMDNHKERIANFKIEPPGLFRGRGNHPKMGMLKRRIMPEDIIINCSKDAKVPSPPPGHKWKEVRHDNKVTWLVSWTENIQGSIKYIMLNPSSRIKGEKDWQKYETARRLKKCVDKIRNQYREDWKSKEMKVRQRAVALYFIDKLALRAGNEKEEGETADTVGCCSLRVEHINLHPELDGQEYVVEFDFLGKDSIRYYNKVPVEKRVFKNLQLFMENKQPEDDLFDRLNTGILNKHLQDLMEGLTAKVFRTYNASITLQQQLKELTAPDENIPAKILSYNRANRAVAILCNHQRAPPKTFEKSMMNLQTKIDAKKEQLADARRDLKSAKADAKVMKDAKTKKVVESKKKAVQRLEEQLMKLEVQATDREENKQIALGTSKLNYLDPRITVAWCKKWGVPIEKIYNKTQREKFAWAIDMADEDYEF
The data set is described as follows: Inhibition of human recombinant Top1-mediated DNA cleavage after 20 mins by […] analysis relative to camptothecin. Set-up: concentration or dose not given beside the values. The method, boiled down:
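Baculovirus-purified human recombinant Top1 with ~2 nM 117-bp oligonucleotide, 3′-end 32P-labelled. Compounds at 0.1–100 μM, room temperature 20 min, stopped with 0.5% SDS. 20% denaturing PAGE, phosphorimaging. Cleavage graded against 1 μM camptothecin.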

The test system of data set [6] is UACC-62. As to the kind of experiment: Antiproliferative activity against human UACC62 cells. Format: functional. The method, boiled down:
as §2

The subject of data set [7] is DU-145. The data set is described as follows: Antiproliferative activity against human DU145 cells. The class given is functional. The method, boiled down:
as §2

For data set [8], the system named is HCT-116. The data set is described as follows: Antiproliferative activity against human HCT116 cells. Format: functional. The procedure, abridged: as §2
Data set [9] relates to SF-539. As to the kind of experiment: Antiproliferative activity against human SF539 cells. Format: functional. The method, boiled down:
as §2

Data set [10] concerns OVCAR-3. The data set is described as follows: Antiproliferative activity against human OVCAR3 cells. The class given is functional. The method, boiled down:
as §2

For data set [11], the system named is SN12C. The data set is described as follows: Antiproliferative activity against human SN12C cells. The class given is functional. The procedure, abridged: as §2
Data set [12] deals with Liver microsomes. As to the kind of experiment: Drug metabolism in human liver microsomes assessed as formation of 5,6-Dihydro-3-hydroxy-2-methoxy-8,9-methylenedioxy-6-3- [(morpholino)propyl)]-5,11-dioxo-11H-indeno[1,2-c]- isoquinoline at 10 uM after 60 mins in presence of NADPH. The class given is ADME, Microsome. Particulars: 1 h. The method, boiled down:
as §1

In data set [13] the test system is Liver microsomes. As to the kind of experiment: Drug metabolism in human liver microsomes assessed as formation of 8,9-Dihydroxy-2,3-dimethoxy-6-(3-morpholinopropyl)-5Hindeno[ 1,2-c]isoquinoline-5,11(6H)-dione at 10 uM after 60 mins in presence of NADPH. Format: ADME, Microsome. The settings on record: 1 h. The procedure, abridged: as §1

With `COc1cc2c3c(n(CCCn4ccnc4)c(=O)c2cc1OC)-c1cc2c(cc1C3=O)OCO2` [INDIMITECAN], the Drug metabolism result in data set [1] and in data set [2] was “Active” each time.

On to `COc1cc2c(cc1O)C(=O)c1c-2n(CCCn2ccnc2)c(=O)c2cc(OC)c(OC)cc12`, for which the GI50 in [3], in data set [4], in [6], in data set [7], in data set [8] and in [9] was less than 0.01 µM throughout. Further, the GI50 (commonly the concentration that inhibits growth by half) in [10] was 0.02 µM; in data set [11], less than 0.01 µM. Besides, the inhibition (commonly the drop in the measured response relative to a control, in per cent) in data set [5] was “Active”.

`COc1cc2c3c(n(CCCn4ccnc4)c(=O)c2cc1OC)-c1cc(O)c(O)cc1C3=O`: the GI50 is 0.04 µM in data set [3]; 0.02 µM in [4]; less than 0.01 µM in [6]; 0.1 µM in data set [7]; 0.229 µM in [8]; 0.01 µM in data set [9]. Further, the GI50 in data set [10] worked out at 0.407 µM; in data set [11], 0.03 µM. Moreover, the inhibition in data set [5] came to 50%.

Consider `COc1cc2c3c(n(CCCn4ccnc4)c(=O)c2cc1OC)-c1cc2c(cc1C3O)OCO2` (centres undefined), for which the GI50 in data set [3] came to 0.549 µM; in data set [4], 0.427 µM; in data set [6], 0.372 µM; in data set [7], 0.407 µM; in data set [8], 1.35 µM; in data set [9], 0.479 µM. For the same molecule, the GI50 in [10] came out at 1.95 µM; in [11] it was 0.501 µM. Besides, the inhibition in [5] was determined as 50%.

On to `COc1cc2c(cc1O)-c1c(c3cc(OC)c(OC)cc3c(=O)n1CCCN1CCOCC1)C2=O`, for which the GI50 in [3] came to 0.18 µM; in [4] it was 0.03 µM; in data set [6], 0.07 µM; in data set [7], 0.204 µM; in data set [8], 2.34 µM; in data set [9], 0.282 µM. Moreover, the GI50 in [10] was found to be 8.32 µM; in data set [11], 0.191 µM. Also, in [5], the inhibition is 75%.

`COc1cc2c3c(n(CCCn4ccnc4)c(=O)c2cc1O)-c1cc2c(cc1C3=O)OCO2`: the 50% growth inhibitory concentration (GI50) in data set [3], in data set [4], in [6], in data set [7], in [8] and in data set [9] was less than 0.01 µM in each case. Moreover, the GI50 was 0.03 µM in [10] and less than 0.01 µM in data set [11]. In addition, the inhibition entry in data set [5] was “Active”.

With `COc1cc2c(=O)n(CCCN3CCOCC3)c3c(c2cc1O)C(=O)c1cc2c(cc1-3)OCO2`, the GI50 was 0.257 µM in [3]; 0.144 µM in data set [4]; 0.282 µM in data set [6]; 0.257 µM in data set [7]; 0.279 µM in data set [8]; 0.335 µM in [9]. The concentration for 50% growth inhibition (GI50) in data set [10] worked out at 0.871 µM; in [11], 0.195 µM. Also, the inhibition in data set [5] was found to be 50%.

On to `COc1cc2c3c(n(CCCN4CCOCC4)c(=O)c2cc1OC)-c1cc2c(cc1C3=O)OCO2` [INDOTECAN], for which the Drug metabolism entry in data set [12] and in data set [13] was “Active” each time.

As for `COc1cc2c(cc1O)C(=O)c1c-2n(CCCN2CCOCC2)c(=O)c2cc(OC)c(OC)cc12`, the GI50 in data set [3] turned out to be 0.02 µM; in [4], 0.02 µM; in [6], 0.02 µM; in data set [7], 0.02 µM; in data set [8] it was 0.03 µM; in data set [9] it was 0.02 µM. In addition, the GI50 was found to be 0.03 µM in data set [10] and 0.02 µM in data set [11]. Further, the inhibition result in data set [5] is “Active”.

As for `COc1cc2c(=O)n(CCCn3ccnc3)c3c(c2cc1O)C(=O)c1cc2c(cc1-3)OCO2`, the GI50 in data set [3] was less than 0.01 µM; in data set [6] it was 0.03 µM; in [7], less than 0.01 µM; in data set [8], 0.02 µM; in data set [9], less than 0.01 µM; in data set [10], 0.07 µM. In data set [11], this molecule registered a concentration for 50% growth inhibition (GI50) of less than 0.01 µM. For the same molecule, in data set [5], the inhibition entry was “Active”.

As for `COc1cc2c3c(n(CCCN4CCOCC4)c(=O)c2cc1OC)-c1cc2c(cc1C3O)OCO2` (centres undefined), the GI50 in data set [3] was 2.09 µM; in [4] it was 0.646 µM; in data set [6], 0.776 µM; in data set [7], 2.63 µM; in data set [8], 2.4 µM; in data set [9] it was 2.4 µM. Besides, the GI50 worked out at 4.79 µM in [10] and 3.39 µM in data set [11]. Also, the inhibition in data set [5] came to 50%.

In the case of `COc1cc2c3c(n(CCCN4CCOCC4)c(=O)c2cc1OC)-c1cc(O)c(O)cc1C3=O`, the GI50 in data set [3] was 0.371 µM; in data set [4], 0.05 µM; in [6], 0.078 µM; in data set [7], 0.49 µM; in data set [8], 0.407 µM; in data set [9], 0.148 µM. The GI50 in data set [10] turned out to be 0.501 µM; in data set [11], 0.065 µM. In addition, the inhibition result in data set [5] was “Active”.

With `COc1cc2c(cc1O)-c1c(c3cc(OC)c(OC)cc3c(=O)n1CCCn1ccnc1)C2=O`, the GI50 in [3] is greater than 100 µM; in [4], 0.05 µM; in data set [6], 0.331 µM; in data set [7], greater than 100 µM; in [8], greater than 100 µM; in [10] it was greater than 100 µM. In addition, the inhibition in [5] is 50%.

`COc1cc2c3c(n(CCCN4CCOCC4)c(=O)c2cc1O)-c1cc2c(cc1C3=O)OCO2`: the GI50 in data set [3] is 0.01 µM; in data set [4], less than 0.01 µM; in [6], less than 0.01 µM; in data set [7], less than 0.01 µM; in data set [8] it was 0.02 µM; in data set [9], less than 0.01 µM. For the same molecule, the results for the GI50 in data set [10] and in [11] were 0.03 µM and less than 0.01 µM, respectively. Moreover, the inhibition in data set [5] came out at 75%.
